M1 ag parental: counter-screen for M1 agonists: effect in parental CHO-K1 cells | activation, % at 3 µM | hit rate 0.48% among 360,000 | AID 602248 | Fluo-8 calcium fluorescence; scaled to maximal ATP response, vehicle zero; in the data active means activation above about 15%;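 further: untransfected CHO-K1 host cells lacking M1 receptor as counterscreen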
CHO-K1 Ca antag: counter-screen for M1 antagonists: effect in parental CHO-K1 cells; inhibition, % at 3 µM; ATP-induced calcium, Fluo-8 fluorescence; hit rate 0.6% among 360,000;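 active means inhibition above a per-plate cutoff, the plate's mean sample inhibition plus 3 SD, cut at about 24% in these data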;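 further: 0% = DMSO plus EC80 ATP and 100% = DMSO alone without ATP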
CHRM5 agonist: CHRM5 agonism in calcium assay; P08912; hit rate 0.19% among 360,000; AID 624037; activation, % at 3 µM; CHO-K1 hM5 cells, Fluo-8 calcium fluorescence; 0% DMSO wells, 100% maximal acetylcholine response;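 active means activation above the run's mean over test compounds plus 3 SD, cut at about 23% in these data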;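 further: signal is peak over basal fluorescence ratio across the kinetic read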
Target sequence (P08912 whole entry, looked up): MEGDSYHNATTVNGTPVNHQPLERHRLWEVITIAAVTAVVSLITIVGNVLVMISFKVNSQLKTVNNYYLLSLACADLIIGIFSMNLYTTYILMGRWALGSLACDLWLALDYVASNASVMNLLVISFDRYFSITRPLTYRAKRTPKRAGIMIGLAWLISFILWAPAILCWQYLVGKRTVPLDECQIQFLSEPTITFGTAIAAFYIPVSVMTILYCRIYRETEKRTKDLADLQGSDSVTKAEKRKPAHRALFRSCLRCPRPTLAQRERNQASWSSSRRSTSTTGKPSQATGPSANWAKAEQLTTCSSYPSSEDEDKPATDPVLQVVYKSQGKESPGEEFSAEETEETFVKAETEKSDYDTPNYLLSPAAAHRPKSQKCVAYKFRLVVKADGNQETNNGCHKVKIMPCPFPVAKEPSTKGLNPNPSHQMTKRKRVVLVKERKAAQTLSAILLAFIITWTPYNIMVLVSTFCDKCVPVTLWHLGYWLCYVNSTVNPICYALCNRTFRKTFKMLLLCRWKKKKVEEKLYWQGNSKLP
CHRM5 antagonist: blocks acetylcholine activation of human M5 receptor; inhibition, % at 3 µM; P08912; hit rate 0.59% among 360,000; CHO-hM5 cells, Fluo-8 calcium fluorescence, ACh EC80;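 active means inhibition above a per-plate cutoff, the mean of that plate's test compounds plus 3 SD, cut at about 27% in these data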;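 further: 0% = acetylcholine EC80 with DMSO and 100% = DMSO without agonist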
M5 PAM: positive allosteric modulators of human muscarinic M5 receptor. P08912. CHO-K1 hM5, Fluo-8 calcium, ACh EC20 PAM; 0% = ACh EC20, 100% = ACh EC100. activation, % at 3 µM. hit rate 0.3% among 360,000;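 active means activation above the run cutoff, the mean activation of all test compounds plus 3 SD, cut at about 18% in these data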
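Assay system: CHO-K1 hM5 cells / Incubation: Fluo-8 loading 80 min at 37 °C plus 30 min room temperature / Technique: Fluo-8 calcium dye fluorescence, kinetic read / Repeats: single replicate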
CHO-K1 Ca PAM: M1 PAM counterscreen hit in parental CHO-K1 cells | ATP EC20, Fluo-8 calcium fluorescence; 0% at ATP EC20, 100% at ATP max | activation, % at 3 µM | hit rate 0.02% among 360,000;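 active means activation above the run cutoff, the mean activation of all test compounds plus 3 SD, cut at about 40% in these data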;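 further: peak over basal fluorescence ratio in a 140 s read after ATP addition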
The depositor's hits bear a star; . = no result given; ! = not active in a repeat. The list is not random: actives were taken first. Their share in the collection is about 1.7%.

SMILES	M1 ag parental	CHO-K1 Ca antag	CHRM5 agonist	CHRM5 antagonist	M5 PAM	CHO-K1 Ca PAM
Cc1cscc(C)c1=S	0	-2	1	-3	3	0
COc1cc(C=NN2CCCCC2)cc(OC)c1OC	0	0	27*	5	-5	7
COc1ccccc1N1C(=O)C2C(C(=O)c3ccccc3)=NN(c3ccc(Br)cc3)C2C1=O (stereo unspecified)	31*	30*	1	-1	9	-1
N#CCSc1nnc(-c2cccnc2)n1-c1ccccc1	1	-5	0	0	0	18
CCCCc1ccc(S(=O)(=O)NC2CCS(=O)(=O)C2)cc1 (stereo unspecified)	6	11	8	23	21*	12
CC(=O)N1CCN(c2ccc(NC(=O)c3ccc(Cl)c(Cl)c3)cc2)CC1	8	-7	8	7	-9	-8
CC(=O)N1CCc2cc(S(=O)(=O)N3CCc4ccccc4C3)ccc21	1	-9	-3	7	6	20
CC1CCCN(CCCNC(=O)c2cc3c(s2)-c2ccccc2OC3)C1 (stereo unspecified)	15	-4	-7	-2	4	-1
O=c1c(O)c(-c2ccc(O)c(O)c2)oc2cc(O)cc(O)c12	0	-15	10	-15	21*	16
CCN(CC)c1ccc(C=C2C(=O)OC3(CCCCC3)OC2=O)cc1	1	-3	-3	10	-2	13
COC(=O)C1=C(N)Oc2cc(C)n(Cc3cccnc3)c(=O)c2C1c1ccc(OC)c(OC)c1OC (stereo unspecified)	0	-15	-4	-3	-2	2
COc1ccc(CC(=O)Nc2nc(C)cs2)cc1	16*	7	1	-3	6	-6
O=C(NCc1ccc(F)cc1)c1cc(S(=O)(=O)N2CCCCC2)ccc1Cl	1	-2	-1	5	-5	-15
C=CCn1c(SCC(=O)Nc2cccnc2Cl)nnc1-c1ccccc1F	0	4	1	3	-4	11
O=C(c1cc(N2C(=O)C3C4CCC(C4)C3C2=O)ccc1Cl)N1CCN(c2ccccc2)CC1 (stereo unspecified)	23*	-1	4	-1	-9	10
CCOC(=O)C1CCN(CCC(=O)Nc2cc(C)ccc2C)CC1	16*	-4	-8	5	0	8
C[C@H](CO)N1C[C@H](C)[C@@H](CN(C)Cc2ccc(-c3ccccc3)cc2)Oc2ncc(C#C[C@@H](C)O)cc2C1=O	1	-19	-2	-1	1	21
OC(COc1cccc2ccccc12)CN1CCN(c2cccc(Cl)c2)CC1 (stereo unspecified)	21*	9	-4	3	-2	-9
Cc1cc(/C=N/n2cnnc2)c(C)n1-c1ccc(OCc2ccccc2F)cc1	8	18	-1	29*	-21	-9
CSc1ccc2c(c1)C(N1CCN(C)CC1)Cc1ccccc1S2 (stereo unspecified)	15*!	11	4	70*	-18	0
O=C(CCn1c(=S)oc2ccccc21)Nc1ccccc1F	0	26*	-3	-8	1	-14
CC1Cc2ccccc2N1S(=O)(=O)c1cccc(C(=O)NCCCO)c1 (stereo unspecified)	1	5	1	-1	3	6
CC1=NN(c2ccccc2)C(=O)/C1=C\C=C1\N(C)c2ccccc2C1(C)C	8	8	17	12	-7	2
CN(C)CC/C=C1\c2ccccc2COc2ccccc21	.	.	-1	98*	-18	.
CCc1ccc(S(=O)(=O)NCc2ccc(C(=O)NCCN(Cc3ccccc3)C(C)C)cc2)cc1	7	9	1	29*	-18	3
SMILES	M1 ag parental	CHO-K1 Ca antag	CHRM5 agonist	CHRM5 antagonist	M5 PAM	CHO-K1 Ca PAM
Cc1cccc([C@@H]2C[C@H]3CN(Cc4cccc(Cl)c4)C(=O)[C@]34CCCN24)n1	0	-5	-7	11	-7	-7
CCc1nnc(NC(=O)c2ccc(-c3cc(C(F)(F)F)ccc3Cl)o2)s1	0	-14	2	3	-4	20
Oc1ccccc1C1=NC(c2ccccc2)NC(c2ccccc2)C1 (stereo unspecified)	0	26*	1	8	-6	-16
FC(F)(F)c1cccc(CNC(=S)Nc2ccccc2)c1	3	27*	2	20	-16	-8
COc1ccc(C(CC(=O)Nc2nccs2)C(C)C)cc1 (stereo unspecified)	19*	3	0	4	-5	3
COC(=O)C(NC(=O)c1ccccc1Cl)(Nc1ncc(S(=O)(=O)c2ccc([N+](=O)[O-])cc2)s1)C(F)(F)F (stereo unspecified)	10	2	33*	7	-10	18
COc1cc(S(=O)(=O)NCc2ccncc2)ccc1Br	12	18	2	35*	-16	-17
Cn1nc(C(C)(C)C)cc1C(=O)NCc1ccc(N2CCCC2=O)cc1	11	29*	11	25	-18	-8
COc1ccc(-c2nc3c4ccccc4ccn3c2Cc2ccsc2)cc1OC	0	24*	-7	-5	-18	-11
Cc1cccc[n+]1CCCCCCCCCC[n+]1ccccc1C	1	-2	-12	9	0	4
Cc1ccc(-c2nnc(SCC(=O)N/N=C/c3ccccc3C(=O)O)n2-c2ccc(C)cc2)cc1	0	-8	-3	8	1	14
COCCC1CCCCN1C(=O)c1cc(COc2ccc(-n3cncn3)cc2)on1 (stereo unspecified)	15	25*	5	19	-19	-17
COc1ccc(/C(O)=C2/C(=O)C(=O)N(CCCN3CCOCC3)C2c2ccc(OC)cc2)cc1 (stereo unspecified)	0	0	-5	32*	-11	-14
Cc1ccccc1C1C(C#N)=C2N=C(N)c3c(sc4c3CCCCC4)N2C2=C1C(=O)CCC2 (stereo unspecified)	1	-4	0	3	3	-5
Cc1ccc(CNC(=O)c2cc3c(=O)n(C)c4ccccc4c3n2C)o1	2	24*	1	-1	-7	-14
COc1cc(/C=N/N2C(=O)CSC2=S)cc(Br)c1O	48*	19	56*	10	-21	-3
COc1ccc(-c2csc(-n3ncc(-c4cccs4)c3N)n2)cc1	0	4	0	5	1	8
CC1=NOC(=O)/C1=C\c1ccc(-c2ccc(Br)cc2)o1	7	11	-5	31*	-17	8
CN1CCN(CCC=C2c3ccccc3Sc3ccc(S(=O)(=O)N(C)C)cc32)CC1	2	-3	2	7	-9	-3
O=C(c1ccc(-c2cc(Cl)ccc2Cl)o1)N1CCOCC1	0	-13	3	-9	19*	6
COc1ccc(CCn2nnnc2C(C(C)C)N2CCN(c3ncccn3)CC2)cc1OC (stereo unspecified)	1	-2	-4	-13	-6	-13
CCOc1cccc(NC(=O)C(Cc2cccs2)c2nn[nH]n2)c1 (stereo unspecified)	0	27*	-1	1	1	-9
CC(C)c1ccc(NC(=O)c2cnn(-c3ccccc3)c2NC(=O)c2ccco2)cc1	1	2	-3	2	1	5
